Laboratory results published in ChEMBL document CHEMBL1124655, “Substituted 5-amino-4,5,6,7-tetrahydroindazoles as partial ergoline structures with dopaminergic activity” (J Med Chem, 1989).
Active and inactive are the calls of the source. The calls are words filed in the database; no cut-off is given here.

Experiments:
Rattus norvegicus [1] = experiment: Inhibition of serum prolactin concentration in rats when 5 mg/Kg was administered intraperitoneally; type: functional
In short: (§1)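 Prolactin in serum of nonreserpinized male rats (Clemens method) after 5 mg/kg ip. Values are mean ± SE for 6-10 rats; significance versus control at P<0.05.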

Rattus norvegicus [2] = experiment: Effect on 3,4-Dihydroxyphenylacetic acid concentration in whole rat brain when 10 mg/Kg was administered intraperitoneally; type: functional
In short: (§2)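 Rats dosed 10 mg/kg ip. Whole-brain dopamine, DOPAC and HVA measured by liquid chromatography with electrochemical detection, expressed as nmol/g and as % change from a control group. Mean ± SE, five rats per group; significance at P<0.05.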

Rattus norvegicus [3] = experiment: Effect on homovanillic acid concentration in whole rat brain when 10 mg/kg was administered intraperitoneally; type: functional; settings: route intraperitoneal
In short: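 Rats dosed ip at 10 mg/kg. Whole brain was assayed for HVA, with dopamine and DOPAC measured alongside, by liquid chromatography with electrochemical detection. Levels are in nmol/g and expressed as % change from control. Values are mean ± standard error for five rats per group. Significance versus control was taken at P<0.05.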

Rattus norvegicus [4] = experiment: Effect on serum corticosterone level in whole rat brain when 10 mg/kg was administered intraperitoneally; type: functional; settings: route intraperitoneal
In short: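 Rats dosed ip at 10 mg/kg. Serum corticosterone was determined spectrofluorometrically and reported in µg/100 mL, as % change from vehicle. Values are mean ± standard error for five rats per group. Significance versus control was taken at P<0.05.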

Rattus norvegicus [5] = experiment: Reduction of serum prolactin concentration in rats, 5 mg/Kg administered intraperitoneally; type: functional; in short: as §1
Rattus norvegicus [6] = experiment: Effect on dopamine concentration in whole rat brain when 10 mg/Kg was administered intraperitoneally; type: functional; in short: as §2
[7] = molecular target: D(2) dopamine receptor (Bos taurus) (UniProt P20288); experiment: Inhibitory activity against dopamine receptor D2 in calf corpus striatum using [3H]-Spiperone as radioligand; type: tissue-based
Sequence of D(2) dopamine receptor (Bos taurus) (P20288 whole entry): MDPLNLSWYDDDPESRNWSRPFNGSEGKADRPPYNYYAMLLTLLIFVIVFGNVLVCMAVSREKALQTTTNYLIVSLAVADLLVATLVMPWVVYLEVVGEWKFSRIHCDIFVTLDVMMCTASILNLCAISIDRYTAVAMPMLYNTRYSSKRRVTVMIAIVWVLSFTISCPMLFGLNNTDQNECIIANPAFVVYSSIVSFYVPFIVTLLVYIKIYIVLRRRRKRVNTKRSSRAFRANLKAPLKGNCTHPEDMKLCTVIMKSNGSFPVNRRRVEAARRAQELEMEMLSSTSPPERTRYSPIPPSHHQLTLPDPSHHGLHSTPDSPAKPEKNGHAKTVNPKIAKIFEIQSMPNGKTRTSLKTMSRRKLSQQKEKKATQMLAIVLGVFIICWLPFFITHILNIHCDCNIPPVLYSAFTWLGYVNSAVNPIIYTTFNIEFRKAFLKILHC
In short: (§3)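 Displacement of [3H]spiperone binding in calf corpus striatum membranes; some values given as percent displacement at 1000 nM.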

[8] = molecular target: D(2) dopamine receptor (Rattus norvegicus) (UniProt P61169); experiment: (§4) Inhibitory activity against dopamine receptor D2 in rat corpus striatum using [3H]apomorphine as radioligand; type: tissue-based
Sequence of D(2) dopamine receptor (Rattus norvegicus) (P61169 whole entry): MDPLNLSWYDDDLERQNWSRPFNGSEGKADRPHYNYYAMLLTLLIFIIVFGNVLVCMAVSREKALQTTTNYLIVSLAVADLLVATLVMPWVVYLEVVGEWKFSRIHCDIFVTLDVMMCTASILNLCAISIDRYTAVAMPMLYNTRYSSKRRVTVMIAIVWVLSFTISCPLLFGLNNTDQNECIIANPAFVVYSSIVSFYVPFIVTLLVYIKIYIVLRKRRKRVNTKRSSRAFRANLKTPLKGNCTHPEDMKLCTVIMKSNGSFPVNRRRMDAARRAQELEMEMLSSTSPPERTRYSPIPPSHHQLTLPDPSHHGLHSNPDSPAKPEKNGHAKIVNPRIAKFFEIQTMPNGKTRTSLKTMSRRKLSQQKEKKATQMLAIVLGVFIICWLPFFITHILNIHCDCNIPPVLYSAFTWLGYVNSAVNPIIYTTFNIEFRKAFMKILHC
In short: (§5)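 Displacement of [3H]apomorphine binding in rat corpus striatum membranes; some values given as percent displacement at 1000 nM.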

D(2) dopamine receptor [9] = molecular target: T1, D(2) dopamine receptor (Bos taurus, UniProt P20288); experiment: Inhibitory activity against dopamine receptor D2 in calf corpus striatum using [3H]spiperone as radioligand; type: tissue-based; in short: as §3
T1 sequence (P20288 whole entry): as the sequence (P20288 whole entry) above

D(2) dopamine receptor [10] = molecular target: T2, D(2) dopamine receptor (Rattus norvegicus, UniProt P61169); experiment: as §4; type: tissue-based; in short: as §5
T2 sequence (P61169 whole entry): as the sequence (P61169 whole entry) above

Rattus norvegicus [11] = experiment: Dopa accumulation in GBL-treated rats after the administration at a dose of 0.3 mg/Kg; type: functional
In short: (§6)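 Male rats given compound ip; γ-butyrolactone 500 mg/kg ip 10 min later, then decarboxylase inhibitor NSD 1015 100 mg/kg ip 5 min after GBL and 40 min before sacrifice. Striatal dopa accumulation measured by LC with electrochemical detection; Roth autoreceptor paradigm. Values are mean ± SE, five rats per group; one control group received no GBL.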

Rattus norvegicus [12] = experiment: Dopa accumulation in GBL-treated rats after the administration at a dose of 1.0 mg/Kg; type: functional; in short: as §6
Rattus norvegicus [13] = experiment: Dopa accumulation in GBL-treated rats after the administration at a dose of 10 mg/Kg; type: functional; in short: as §6
Rattus norvegicus [14] = experiment: Dopa accumulation in GBL-treated rats after the administration at a dose of 3 mg/Kg; type: functional; in short: as §6
Rattus norvegicus [15] = species on record: Rattus norvegicus; experiment: Dopa accumulation in GBL-treated rats in the absence of the compound; type: functional; in short: as §6
Rattus norvegicus [16] = experiment: Effect on serum corticosterone level […] when 10 mg/Kg was administered intraperitoneally; type: functional
In short: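 Rats dosed 10 mg/kg ip. Serum corticosterone determined spectrofluorometrically (Solem and Brinck-Johnsen method), reported as µg/100 mL versus a vehicle group and as % change from control. Mean ± SE, five rats per group; significance P<0.05.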

Rattus norvegicus [17] = experiment: Effect on dopamine concentration in whole rat brain when 10 mg/Kg 10 mg/kg was administered intraperitoneally; type: functional; settings: route intraperitoneal; in short: as §2
Rattus norvegicus [18] = experiment: (§7) Effect on homovanillic acid concentration in whole rat brain when 10 mg/Kg was administered intraperitoneally; type: functional; in short: as §2
D(2) dopamine receptor [19] = molecular target: T1, D(2) dopamine receptor; experiment: (§8) Inhibitory activity against Dopamine receptor D2 in calf corpus striatum using [3H]spiperone as radioligand; type: tissue-based; in short: as §3
D(2) dopamine receptor [20] = molecular target: T2, D(2) dopamine receptor; experiment: Inhibitory activity against Dopamine receptor D2 in rat corpus striatum using [3H]Apomorphine as radioligand; type: tissue-based; in short: as §5
Rattus norvegicus [21] = experiment: Inhibition of serum prolactin concentration in rats when 5 mg/kg was administered intraperitoneally; type: functional; settings: ip, route intraperitoneal; in short: as §1
Rattus norvegicus [22] = experiment: as §7
Rattus norvegicus [23] = experiment: Inhibition of serum prolactin concentration in rats when 5 mg/Kg was administered intraperitoneally; NS means not significant; type: functional, organism-based; in short: as §1
[24] = molecular target: D(2) dopamine receptor (Bos taurus) (UniProt P20288); experiment: as §8; type: tissue-based; in short: as §3
[25] = molecular target: D(2) dopamine receptor (Rattus norvegicus) (UniProt P61169); experiment: Inhibitory activity against Dopamine receptor D2 in rat corpus striatum using [3H]apomorphine as radioligand; type: tissue-based; in short: as §5

SMILES | IC50 (D(2) dopamine receptor [9]) | IC50 (D(2) dopamine receptor [10]) | Inhibition (Rattus norvegicus [1]) | Turnover (Rattus norvegicus [2]) | Turnover (Rattus norvegicus [5]) | Turnover (Rattus norvegicus [6]) | Turnover (Rattus norvegicus [16]) | Turnover (Rattus norvegicus [18]) | further results
CCCN1C[C@H](CSC)C[C@@H]2c3cccc4[nH]cc(c34)C[C@H]21 [PERGOLIDE] |  |  | 88% | 0.53 nmol/g | 2 ng/mL | 6.42 nmol/g |  |  | Turnover (Rattus norvegicus [3]): 0.32 nmol/g; Turnover (Rattus norvegicus [4]): 54 µg/100 mL
CCCN[C@@H]1Cc2c[nH]nc2C[C@H]1CCCO |  |  | 46% |  | 4.4 ng/mL |  |  |  | Displacement [7]: 10%; Displacement [8]: 45%
CCCN(C)C1CCc2n[nH]cc2C1 (centres undefined) |  |  |  | 0.43 nmol/g | 2 ng/mL | 5.16 nmol/g | 41 µg/100 mL |  | IC50 (D(2) dopamine receptor [19]): 8330 nM; IC50 (D(2) dopamine receptor [20]): 1230 nM; inhibition in vivo at 5 mg/kg (Rattus norvegicus [21]): 82%; Turnover (Rattus norvegicus [3]): 0.22 nmol/g
CCCCN(CCC)C1CCc2n[nH]cc2C1 (centres undefined) |  |  |  | 0.39 nmol/g | 1.9 ng/mL | 4.94 nmol/g | 38.6 ng/mL |  | IC50 (D(2) dopamine receptor [19]): 10000 nM; IC50 (D(2) dopamine receptor [20]): 330 nM; inhibition in vivo at 5 mg/kg (Rattus norvegicus [21]): 83%
CCCCNC1CCc2[nH]ncc2C1 (centres undefined) | > 10000 nM | > 10000 nM |  |  |  |  |  |  | 
CCCNC1CCc2nc(N)sc2C1 (centres undefined) | > 1000 nM |  | 78% | 0.35 nmol/g | 3.7 ng/mL | 5.08 nmol/g | 54 µg/100 mL |  | Turnover (Rattus norvegicus [22]): 0.15 nmol/g
c1ccc(CCNC2CCc3n[nH]cc3C2)cc1 (centres undefined) | > 10000 nM |  |  | 0.51 nmol/g | 6 ng/mL | 3.65 nmol/g | 7.7 µg/100 mL | 0.34 nmol/g | inhibition (Rattus norvegicus [23]): inactive
CCCCNC1CCc2n[nH]cc2C1 (centres undefined) |  |  |  | 0.53 nmol/g | 13.4 ng/mL | 3.9 nmol/g | 5.8 µg/100 mL | 0.36 nmol/g | inhibition (Rattus norvegicus [23]): inactive
CCCN(CCc1ccccc1)C1CCc2n[nH]cc2C1 (centres undefined) | 1060 nM | 140 nM | 87% | 0.4 nmol/g | 1.4 ng/mL | 4.41 nmol/g | 17.5 µg/100 mL | 0.23 nmol/g | 
CCCN(CCCSC)C1CCc2n[nH]cc2C1 (centres undefined) | 3990 nM | 310 nM | 90% | 0.28 nmol/g | 1.1 ng/mL | 4.92 nmol/g | 48 µg/100 mL | 0.16 nmol/g | 
CCCN[C@@H]1Cc2c[nH]nc2C[C@H]1CCCOC |  |  | 44% |  | 4.6 ng/mL |  |  |  | Displacement [7]: 12%; Displacement [8]: 50%
CCCN[C@@H]1Cc2c[nH]nc2C[C@H]1CCCSC |  |  |  |  | 7.8 ng/mL |  |  |  | Displacement [7]: 10%; Displacement [8]: 45%; inhibition (Rattus norvegicus [23]): inactive
CCCN[C@@H]1Cc2c[nH]nc2C[C@H]1CCC |  |  |  |  | 5.1 ng/mL |  |  |  | Displacement [24]: 9%; Displacement [25]: 41%
c1csc(CCNC2CCc3n[nH]cc3C2)c1 (centres undefined) | > 10000 nM | 9160 nM |  | 0.49 nmol/g | 7.9 ng/mL | 3.47 nmol/g | 5.5 µg/100 mL | 0.38 nmol/g | inhibition (Rattus norvegicus [23]): inactive

Further lines, with some results ahead:

IC50 (D(2) dopamine receptor [9]) | IC50 (D(2) dopamine receptor [10]) | SMILES | Inhibition (Rattus norvegicus [1]) | Turnover (Rattus norvegicus [2]) | Turnover (Rattus norvegicus [5]) | Turnover (Rattus norvegicus [6]) | Turnover (Rattus norvegicus [16]) | Turnover (Rattus norvegicus [18]) | further results
15200 nM | 65 nM | CCCNC1CCc2n[nH]cc2C1 (centres undefined) | 78% | 0.51 nmol/g | 2.4 ng/mL |  | 31.7 µg/100 mL | 0.51 nmol/g | Accumulation (Rattus norvegicus [11]): 25.2 nM/g; Accumulation (Rattus norvegicus [12]): 23.1 nM/g; Accumulation (Rattus norvegicus [13]): 12.1 nM/g; Accumulation (Rattus norvegicus [14]): 16.9 nM/g; Accumulation (Rattus norvegicus [15]): 24.8 nM/g; Turnover (Rattus norvegicus [17]): 4.86 nmol/g
1410 nM | 160 nM | CCCN(CCc1cccs1)C1CCc2n[nH]cc2C1 (centres undefined) | 73% | 0.43 nmol/g | 2.8 ng/mL | 4.78 nmol/g | 17.3 µg/100 mL | 0.24 nmol/g | 
> 10000 nM | 2030 nM | CSCCCNC1CCc2n[nH]cc2C1 (centres undefined) |  | 0.49 nmol/g | 9.9 ng/mL | 3.91 nmol/g | 3.8 µg/100 mL | 0.27 nmol/g | inhibition (Rattus norvegicus [23]): inactive
11600 nM | 610 nM | CCNC1CCc2n[nH]cc2C1 (centres undefined) | 91% | 0.55 nmol/g | 1.6 ng/mL | 6.39 nmol/g | 16.6 µg/100 mL | 0.4 nmol/g | 
